For 20 molecules, inhibition, Activity and IC50 results are on record in ChEMBL document CHEMBL3596136, “Design, synthesis and biological evaluation of paralleled Aza resveratrol-chalcone compounds as potential anti-inflammatory agents for the treatment of acute lung injury” (Bioorg Med Chem Lett, 2015).

pIC50: −log10 of the molar value. Active and inactive are the calls of the source. The rule behind the calls is not given here.

The test system of series [1] is RAW264.7. Briefly: Anti-inflammatory activity in mouse RAW264.7 cells assessed as inhibition of LPS-induced IL6 production at 10 mM pre-incubated for 10 mins before LPS stimulation for 24 hrs by ELISA method. As to conditions: in the assay text read “pre-incubated for 30 mins” for “pre-incubated for 10 mins”. It counts as functional, cell-based. The method, boiled down:
(§1)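 RAW 264.7 macrophages pretreated with compound for 30 min, then stimulated with LPS for 24 h. TNF-α and IL-6 in culture medium measured by ELISA and normalized to total protein. Expressed as percent of LPS group; mean ± SEM of 3 independent experiments.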
On the technique in general: ELISA stands for enzyme-linked immunosorbent assay.

Series [2] deals with RAW264.7. In words: Anti-inflammatory activity in mouse RAW264.7 cells assessed as inhibition of LPS-induced TNFalpha production at 10 mM pre-incubated for 10 mins before LPS stimulation for 24 hrs by ELISA method. It counts as functional, cell-based. To be noted: in the assay text read “pre-incubated for 30 mins” for “pre-incubated for 10 mins”. The method, boiled down: as §1

The test system of series [3] is Mus musculus. In words: Anti-inflammatory activity in C57BL/6 mouse model of LPS-induced acute lung injury assessed as reduction in serum TNFalpha level at 20 mg/kg for 1 week dosed before LPS instillation for 6 hrs. It counts as functional, organism-based. The method, boiled down:
(§2)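 LPS-induced ALI in mice. Pretreatment at 20 mg/kg for one week, then intratracheal LPS (5 mg/kg). Animals killed 6 h later. BALF and serum collected and TNF-α measured in each.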

Series [4] relates to Mus musculus. Briefly: Anti-inflammatory activity in C57BL/6 mouse model of LPS-induced acute lung injury assessed as reduction in lung CD68-stained macrophages level at 20 mg/kg for 1 week dosed before LPS instillation for 6 hrs by immunohistochemistry method. The format is functional, organism-based. The method, boiled down: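 Lung sections from mice killed 6 h after intratracheal LPS, with or without pretreatment. Macrophages detected by immunohistochemistry for the marker CD68.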

Series [5] can be described thus: Toxicity against human HL7702 cells assessed as reduction in cell survival at 10 uM incubated for 24 hrs by MTT assay. The format is cell-based. As to conditions: l02, 24 h. In a few lines:
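HL-7702 normal hepatic cells treated at 10 µM for 24 h. Viability measured by MTT.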

Series [6] has as its system RAW264.7. Briefly: Anti-inflammatory activity in mouse RAW264.7 cells assessed as inhibition of LPS-induced IL6 production pre-incubated for 10 mins before LPS stimulation for 24 hrs by ELISA method. It counts as functional, cell-based. To be noted: in the assay text read “pre-incubated for 30 mins” for “pre-incubated for 10 mins”. The method, boiled down:
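RAW 264.7 macrophages pretreated for 30 min at 1, 2.5, 5 and 10 µM, then given LPS (0.5 µg/mL) for 24 h. IL-6 in medium measured by ELISA, normalized to total protein, and expressed as percent of LPS. Concentration-response used for IC50; 3 independent experiments.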

For series [7], the system named is RAW264.7. In words: Anti-inflammatory activity in mouse RAW264.7 cells assessed as inhibition of LPS-induced IL6 production pre-incubated for 30 mins before LPS stimulation for 24 hrs by ELISA method.
Series [8] concerns Mus musculus. Briefly: Anti-inflammatory activity in C57BL/6 mouse model of LPS-induced acute lung injury assessed as reduction in protein level in bronchoalveolar lavage fluid at 20 mg/kg for 1 week dosed before LPS instillation for 6 hrs by BCA protein assay. The format is functional, organism-based. The method, boiled down: (§3)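 ALI model in mice: one-week pretreatment at 20 mg/kg, then intratracheal LPS instillation (5 mg/kg). After 6 h, animals anaesthetized and killed. Lung wet/dry weight ratio determined. Total cell count and total protein concentration measured in bronchoalveolar lavage fluid.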

The species entered for series [9] is Mus musculus. In words: Anti-inflammatory activity in C57BL/6 mouse model of LPS-induced acute lung injury assessed as reduction in lung airspace inflammation […] by hematoxylin and eosin staining method. The format is functional, organism-based. The method, boiled down: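 Lung tissue taken 6 h after tracheal LPS instillation (5 mg/kg) in mice given or not given treatment. Sections stained with hematoxylin and eosin and examined by light microscopy for inflammatory cell infiltration, interstitial edema and alveolar septal thickening.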

The subject of series [10] is BEAS-2B. In words: Anti-inflammatory activity in human BEAS2B cells assessed as LPS-induced IL-1beta mRNA expression incubated for 6 hrs by RT-qPCR method. It counts as functional, cell-based. In a few lines:
(§4)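 Beas-2B cells exposed to LPS (1.0 µg/mL) for 6 h, with or without compound. IL-1β, IL-6, IL-33 and TNF-α mRNA quantified by RT-qPCR. Results expressed as percent of LPS control.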

The subject of series [11] is Mus musculus. In words: Anti-inflammatory activity in C57BL/6 mouse model of LPS-induced acute lung injury assessed as reduction in TNFalpha level in bronchoalveolar lavage fluid at 20 mg/kg for 1 week dosed before LPS instillation for 6 hrs. The format is functional, organism-based. In a few lines: as §2
The test system of series [12] is Mus musculus. In words: Anti-inflammatory activity in C57BL/6 mouse model of LPS-induced acute lung injury assessed as reduction in lung wet/dryweight ratio at 20 mg/kg for 1 week dosed before LPS instillation for 6 hrs. The format is functional, organism-based. The method, boiled down:
as §3

Series [13] relates to BEAS-2B. In words: Anti-inflammatory activity in human BEAS2B cells assessed as LPS-induced IL6 mRNA expression incubated for 6 hrs by RT-qPCR method. The format is functional, cell-based. In a few lines:
as §4

Series [14] relates to BEAS-2B. Briefly: Anti-inflammatory activity in human BEAS2B cells assessed as LPS-induced TNFalpha mRNA expression incubated for 6 hrs by RT-qPCR method. The format is functional, cell-based. The method, boiled down: as §4
Series [15] relates to Mus musculus. In words: Anti-inflammatory activity in C57BL/6 mouse model of LPS-induced acute lung injury assessed as reduction in total cel count at 20 mg/kg for 1 week dosed before LPS instillation for 6 hrs. The format is functional, organism-based. The method, boiled down:
as §3

The test system of series [16] is BEAS-2B. In words: Anti-inflammatory activity in human BEAS2B cells assessed as LPS-induced IL33 mRNA expression incubated for 6 hrs by RT-qPCR method. It counts as functional, cell-based. In a few lines:
as §4
On the technique in general: Real-time PCR tracks product formation cycle by cycle.

With `COc1ccc(C(=O)/C=C/c2cccc(Br)c2)cc1/N=C/c1cccc(OC)c1O`, the inhibition result with RAW264.7 [1] and in the series with RAW264.7 [2] was “Active” each time.
As for `COc1ccc(C(=O)/C=C/c2ccc3ccccc3c2)cc1/N=C/c1cccc(OC)c1O`, the inhibition entry with RAW264.7 [1] is “Active”.
In the case of `Oc1ccc(/C=C/c2cc(O)cc(O)c2)cc1`, the inhibition entry in the series on Mus musculus [3], with RAW264.7 [1], in the series on RAW264.7 [2] and in the series with Mus musculus [4] was “Active” in each case.
Turning to `COc1ccc(C(=O)/C=C/c2cc(OC)c(OC)c(OC)c2)cc1/N=C/c1cc2c(cc1Br)OCO2`, the inhibition entry with RAW264.7 [1] is “Active”.
As for `COc1ccc(C(=O)/C=C/c2cc(OC)c(OC)c(OC)c2)cc1/N=C/c1ccc(O)cc1O`, the inhibition result in the series with RAW264.7 [1] is “Active”.
On the same count and under the same terms, for `COc1cc(OC)c(/C=C/C(=O)c2ccc(OC)c(/N=C/c3cccc(OC)c3O)c2)c(OC)c1` the value was “Active”.
For `COc1ccc(C(=O)/C=C/c2ccc(C(F)(F)F)cc2)cc1/N=C/c1cccc(OC)c1O`, the inhibition entry in the series on RAW264.7 [1] and in the series with RAW264.7 [2] was “Active” each time.
Consider `COc1ccc(C(=O)/C=C/c2cc(OC)c(OC)c(OC)c2)cc1/N=C/c1cccc(OC)c1O`, for which the Activity entry in [5] is on record as “Non-toxic”. In addition, in the series with RAW264.7 [6], the pIC50 is 5.55 and the inhibition result is “Dose-dependent effect”. For the same molecule, the inhibition result in the series on RAW264.7 [1] is “Active”. In the series with RAW264.7 [2], the inhibition entry was “Active”.
With `COc1ccc(C(=O)/C=C/c2ccccc2C(F)(F)F)cc1/N=C/c1cccc(OC)c1O`, the inhibition result in the series on RAW264.7 [1] and with RAW264.7 [2] was “Active” in each case.
For `COc1ccc(C(=O)/C=C/c2ccc(Br)cc2)cc1/N=C/c1cccc(OC)c1O`, the inhibition entry in the series with RAW264.7 [1] and in the series on RAW264.7 [2] was “Active” throughout.
Regarding `COc1ccc(Br)c(/C=N/c2cc(C(=O)/C=C/c3cc(OC)c(OC)c(OC)c3)ccc2OC)c1`, the inhibition entry in the series on RAW264.7 [1] was “Active”.
On to `COc1ccc(C(=O)/C=C/c2cc(OC)c(OC)c(OC)c2)cc1/N=C/c1ccccc1Br`, for which, in the series on RAW264.7 [7], the IC50 was determined as 4.8 µM. The Activity entry in [5] is on record as “Non-toxic”. Besides, in the series on RAW264.7 [6], the inhibition entry was “Dose-dependent effect”. Also, the inhibition result in the series with RAW264.7 [1] and in the series with RAW264.7 [2] was “Active” in each case.
In the case of `CCN(CC)c1ccc(/C=N/c2cc(C(=O)/C=C/c3cc(OC)c(OC)c(OC)c3)ccc2OC)c(O)c1`, the inhibition entry in the series on RAW264.7 [1] was “Active”.
Regarding `COc1ccc(C(=O)/C=C/c2cc(OC)c(OC)c(OC)c2)cc1/N=C/c1ccc(Cl)cc1Cl`, in the series with RAW264.7 [1], the inhibition entry was “Active”.
As to `COc1ccc(C(=O)/C=C/c2cc(OC)c(OC)c(OC)c2)cc1/N=C/c1ccccc1O`, the IC50 with RAW264.7 [7] worked out at 3.6 µM. Besides, the Activity entry in [5] is listed as “Non-toxic”. In the series on RAW264.7 [6], the inhibition result was “Dose-dependent effect”. Besides, the inhibition result in the series on RAW264.7 [1] is “Active”.
For `COc1ccc(C(=O)/C=C/c2ccc(OC)c(OC)c2)cc1/N=C/c1cccc(OC)c1O`, in the series on RAW264.7 [1], the inhibition entry is “Active”.
In the case of `COc1ccc(C(=O)/C=C/c2cc(OC)c(OC)c(OC)c2)cc1/N=C/c1cccc(O)c1O`, the inhibition result in the series on Mus musculus [3], in the series on Mus musculus [8], in the series filed under Mus musculus [9], with BEAS-2B [10], in the series with Mus musculus [11] and in the series on Mus musculus [12] was “Active” throughout. Besides, the inhibition entry in the series on BEAS-2B [13], in the series with RAW264.7 [1], with BEAS-2B [14], with RAW264.7 [2], in the series with Mus musculus [15] and in the series on BEAS-2B [16] was “Active” in each case. Also, the inhibition result in the series on Mus musculus [4] was “Active”. Further, the IC50 in the series with RAW264.7 [7] was found to be 1.8 µM. Moreover, the Activity entry in series [5] is “Non-toxic”. In the series with RAW264.7 [6], the inhibition entry is “Dose-dependent effect”.
For `COc1ccc(C(=O)/C=C/c2cc(OC)c(OC)c(OC)c2)cc1/N=C/c1ccc(O)c(Br)c1`, the IC50 in the series with RAW264.7 [7] was found to be 3.6 µM. In [5], the Activity result is “Non-toxic”. The inhibition result with RAW264.7 [6] is “Dose-dependent effect”. Moreover, the inhibition result in the series with RAW264.7 [1] and in the series on RAW264.7 [2] was “Active” each time.
In the case of `COc1ccccc1/C=C/C(=O)c1ccc(OC)c(/N=C/c2cccc(OC)c2O)c1`, the inhibition entry with RAW264.7 [1] and in the series on RAW264.7 [2] was “Active” in each case.
Consider `COc1ccc(C(=O)/C=C/c2ccccc2Br)cc1/N=C/c1cccc(OC)c1O`, for which the inhibition result in the series on RAW264.7 [1] and in the series with RAW264.7 [2] was “Active” throughout.

The term pIC50 denotes −log10 of the IC50, conventionally taken in molar units. What is called IC50 is the concentration that gives 50% inhibition.
